FLuc inh counter – counter-screen for luciferase assay inhibitors: firefly luciferase inhibition. AID 1006. hit rate 1.5% among 200,000. inhibition, % at 10 µM. P08659. ATPLite firefly luciferase biochemical luminescence, 10 min;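 active = inhibition above about 50% when tested at 10 µM, limit read from the data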
Target sequence (P08659 whole entry, looked up): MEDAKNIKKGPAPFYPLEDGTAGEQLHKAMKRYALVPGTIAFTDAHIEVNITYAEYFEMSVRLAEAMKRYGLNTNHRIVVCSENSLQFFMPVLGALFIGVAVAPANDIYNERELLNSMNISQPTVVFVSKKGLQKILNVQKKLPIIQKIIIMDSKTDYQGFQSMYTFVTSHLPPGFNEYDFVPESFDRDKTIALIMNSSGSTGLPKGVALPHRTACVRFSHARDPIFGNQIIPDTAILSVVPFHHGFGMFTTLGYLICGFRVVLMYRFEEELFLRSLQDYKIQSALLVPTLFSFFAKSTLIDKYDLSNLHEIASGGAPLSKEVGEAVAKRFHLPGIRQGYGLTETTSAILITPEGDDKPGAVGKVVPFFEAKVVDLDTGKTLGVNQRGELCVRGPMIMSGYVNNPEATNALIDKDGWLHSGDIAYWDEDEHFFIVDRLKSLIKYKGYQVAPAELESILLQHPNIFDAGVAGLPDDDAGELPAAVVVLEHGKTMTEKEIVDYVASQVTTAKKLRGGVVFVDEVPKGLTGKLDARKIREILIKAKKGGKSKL
APP transl inh – APP translation inhibition | SH-SY5Y APP 5'UTR-luciferase reporter, luminescence | inhibition, % at 2 µM | hit rate 0.82% among 190,000 | AID 1285;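 active = inhibition above a set limit, derived from the sample mean plus 3 SD, cut at about 45% in these data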
FLuc act counter – firefly luciferase counter-screen for stimulation assays; 200,000 tested, under 10 active; P08659; ATPlite luciferase biochemical, luminescence, 10 min; 0 = ATP-free wells, 1 = DMSO control; activation factor at 10 µM;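 active = luciferase activation factor, scaled between plate controls, of at least 2 with compound at 10 µM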
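System: cell-free luciferase reagent; medium: PBS as buffer for the ATP substrate; doses: test compounds dosed from 2 mM stocks in 100% DMSO; incubation: 10 min, room temperature; measured by: luminescence from luciferase reaction; read-out: luciferase activation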
STAT1 act – increases IFN-gamma driven STAT1 reporter signal; AID 932; hit rate 2.6% among 200,000; activation (% of control), % at 5.5 µM; NIH 3T3 STAT1-luciferase reporter, luminescence; 100% = IFN-gamma alone, no compound;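 active = activation above the screen-wide mean activation plus 3 SD, cut at about 130% in these data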
NF-kB neuron act – compounds increasing NF-kB expression in human neuronal cells; fold change at 12.5 µM; AID 1239; hit rate 1.6% among 190,000; NF-kB reporter expression; stronger effect = higher value; in the data active = fold change above about 3.3
APP 5'UTR act – APP 5'UTR luciferase reporter activation; SH-SY5Y APP 5'UTR luciferase reporter, luminescence; zero percent = DMSO vehicle wells; activation, % at 2 µM; hit rate 1% among 190,000;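 active = activation above a set limit, based on mean plus 3 SD of controls, cut at about 140% in these data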
Of the large screens only hits and unclear results are named; the others gave an inactive call. A selection: hits, their analogues and other compounds. The true share with any hit is near 4.8%.

COC(=O)/C=C1/S/C(=N/N=C/c2ccc(N(C)C)cc2)NC1=O	none
Cc1cc2ncc(C(=O)N=CN(C)C)cn2n1	none
Cc1cccn2cc(-c3cccc(NC(=O)c4cccs4)c3)nc12	STAT1 act 130.7
O=C(O)CSc1nc2ccccc2o1	none
Cc1ccc(-c2nnc(-c3ccc4c(c3)OCO4)o2)cc1	FLuc inh counter 52.5, STAT1 act 129.9
CCN(CC)S(=O)(=O)c1cccc(NC(=O)COC(=O)c2cccs2)c1	none
CCCCOC(=O)Nc1ccc(C(=O)OC)cc1	none
Cc1ccsc1/C=N/N1CCN(Cc2ccccc2)CC1	none
COC(=O)Nc1ccc(S(=O)(=O)N2CCCc3cccc(O)c32)cc1	none
CCCCN1C(=O)/C(=C/C=C2\SCCN2C)SC1=S	STAT1 act 129.8
c1ccc(CSCc2cn3ccsc3n2)cc1	STAT1 act 132, NF-kB neuron act 8.9
Clc1ccc(SCc2cn3ccsc3n2)cc1	STAT1 act 134
COc1cccc(NC(=O)CSc2nc3c(c(=O)n2C)SC(C)C3)c1 (stereo not given)	none
O=c1[nH]c2ccccc2c(O)c1-c1ccccc1[N+](=O)[O-]	none
O=S(=O)(Nc1ccccc1O)c1cccc2cccnc12	none
O=C(O)CNc1nc(-c2ccccc2)c2cc([N+](=O)[O-])ccc2n1	none
CC(C)(C)c1ccc(/C=C/C(=O)Nc2nncs2)cc1	APP 5'UTR act 168.0
C=CCOc1c(Cl)cc(CNc2ccc(N(C)C)cc2)cc1OC	STAT1 act 136.9
CC(C)=NN/C(N)=N/C(=S)Nc1ccc(C)cc1	FLuc inh counter 54
Cc1cc(N/N=C/c2cccc(Br)c2)nc2ccccc12	NF-kB neuron act 4.2
N#Cc1sc2nc3c(cc2c1N)CCCC3	none
CCc1cc2cc(C)ccc2nc1SCC(=O)Nc1cc(C)on1	NF-kB neuron act 3.3
COc1ccc(C2CCCN2C(=O)Nc2ccc(F)cc2)cc1OC (stereo not given)	none
Oc1ccccc1/C=N/Nc1ncc(Br)cn1	APP transl inh 57
CCC1=Nc2cc(C(=O)NCc3ccco3)ccc2Sc2ccc(Cl)cc21	APP transl inh 94.9
C=CCNC(=O)COc1cc(C)ccc1C	none
Cc1ccc(-c2csc(NC(=O)C3=COCCO3)n2)cc1	STAT1 act 136
COC(=O)c1ccc(CSc2nc3ccccc3o2)cc1	NF-kB neuron act 3.83
CCN=c1scc(C)n1/N=C/c1ccsc1	STAT1 act 150, NF-kB neuron act 3.6
CC1CCc2c(sc(NC(=O)COC(=O)c3ccc(O)cc3)c2C#N)C1 (stereo not given)	none
O=C(C[n+]1ccccc1)N/N=C/c1cccs1	none
O=C(Nc1nnc(-c2ccco2)o1)c1ccc([N+](=O)[O-])s1	none
CCOC(=O)COc1ccc2c3c(c(=O)oc2c1C)CCC3	NF-kB neuron act 4.78
O=C(Nc1cc2c(cc1Cl)OCCCO2)c1ccc(F)cc1	STAT1 act 145
O=C(Nc1nc2ccccc2[nH]1)C12CC3CC(CC(C3)C1)C2	FLuc inh counter 50, STAT1 act 132
Cc1ccc2c(c1)Oc1ccccc1C=C2C(=O)O	none
Cc1ccc(C)c(CSc2nc3[nH]ncc3c(=O)[nH]2)c1	APP transl inh 85
O=C(C1COc2ccccc2O1)N1CCc2ccccc21 (stereo not given)	STAT1 act 130.9
O=C(/C=C/c1cccs1)Nc1cccnc1	FLuc inh counter 62
Cc1ccc(SC(C)C(=O)N2CCC(C(N)=O)CC2)cc1 (stereo not given)	none
CN(C(=O)COc1ccccc1C(=O)NCCOc1ccccc1)c1ccccc1	none
c1ccc(CSc2ccc(-c3cccnc3)nn2)cc1	STAT1 act 133.9
CC(=O)c1sc(-c2ccccc2Cl)nc1C	none
OCC(O)C(O)C(O)C(O)c1nc2ccccc2[nH]1 (stereo not given)	none
CC1CN(C(=S)SCCN2Cc3ccccc3C2=O)CC(C)O1 (stereo not given)	none
Cc1ccc(NC(=O)CCCCCCCCCCC2COCCO2)c(C)c1 (stereo not given)	none
CCn1c(SCc2ccccc2Cl)nc2nc3c(cc2c1=O)CCCC3	APP transl inh 70
CN(C)/C=C/C(=O)c1ccc(Br)s1	none
O=C(Nc1cccc(-c2cn3cccnc3n2)c1)c1ccco1	none
Brc1ccc(-c2csc(NC3=NCCCCC3)n2)cc1	STAT1 act 134
C=CCN(C(=O)c1csnn1)C(C(=O)NC(C)(C)C)c1ccncc1 (stereo not given)	none
CCOC(=O)C1=C(C)NC2=C(C(=O)CCC2)C1c1cn(Cc2ccc(Cl)cc2Cl)nc1-c1ccccc1 (stereo not given)	none
Cc1cc(OCC(=O)N2CCCC2)ccc1Cl	none
CCOc1ccc(OCC)c(NC(=O)CCCN2C(=S)NC(C)(C)CC2C)c1 (stereo not given)	none
CCOc1cc(C(=O)N/N=C/C(Br)=C/c2ccccc2)cc(OCC)c1OCC	APP transl inh 89.6
Cc1cccc(C)c1NC(=O)CSc1nnc(-c2cccnc2)o1	none
O=C(c1ccc(F)cc1)N1CCN(c2ncccn2)CC1	none
Cc1ccc(C(=O)O/N=C/c2c(N3CCOCC3)n(C)c3ccccc23)cc1	APP transl inh 70.3
CC1CC(C)(C)NC(=S)N1CCCC(=O)Nc1ccc2c(c1)OCCO2 (stereo not given)	STAT1 act 137
COc1ccc(C(=O)C[n+]2cn(C(F)F)c3ccccc32)c(F)c1	STAT1 act 130
Cn1cc(/C=C/C(=O)c2ccccc2)c2ccccc21	APP 5'UTR act 200 (no result: FLuc inh counter, FLuc act counter, STAT1 act, NF-kB neuron act)
CC(C(=O)N1CCN(c2ccc(Cl)cc2)CC1)c1ncc(C(F)(F)F)cc1Cl (stereo not given)	none
COCc1nnc(NC(=O)c2cc(Cl)ccc2OC)s1	none
CCOC(=O)C1(CCCc2ccccc2)CCN(Cc2cn(CC)nc2C)CC1	none
Cc1cc2nc(N3C(=O)CNC3=S)sc2cc1C	FLuc inh counter 82.5
CC(=O)c1ccc(NC(=O)C(C)OC(=O)c2ccc(NS(=O)(=O)c3ccc(F)c(F)c3)cc2)cc1 (stereo not given)	none
CCOC(=O)C1(Cc2ccc(Cl)cc2)CCN(Cc2ccon2)CC1	none
O=C1C(Cl)=C(NCCN2CCCCC2)C(=O)c2ccccc21	APP transl inh 95
CC(=O)c1c(O)c2ccccc2n(C)c1=O	none
CCOC(=O)c1ccc(NC(=O)Nc2ncccc2C)cc1	none
O=[N+]([O-])c1ccc2nc(-c3ccccc3)[nH]c2c1	STAT1 act 141
CC(C)Sc1nnc(Nc2ccccc2)s1	STAT1 act 137.8
CCn1c(C)nc2cc(C(=O)N/N=C/c3ccccc3)ccc21	STAT1 act 144.8
O=C(NCc1ccccc1)c1cc(-c2ccco2)on1	none
O=C(CSc1ccc(-c2ccc(F)cc2)nn1)N1CCOCC1	none
O=C(c1sc2cc(F)ccc2c1Cl)N1CCN(c2ccccc2)CC1	none
Nc1nn(-c2cccc(F)n2)cc1-c1ccccc1	FLuc inh counter 63.6, NF-kB neuron act 9.91, APP 5'UTR act 213.2
